For 37 sequences, Tm and folding enthalpy results are on record in the array DNA melting data of Ke et al. (doi:10.1101/2024.01.08.574731).

Data set [1] can be described thus: melting temperature; fluorescence melt of hairpins on a sequencing array, two-state fit, raised by 9.35 °C to match UV melts. As to conditions: sodium 0.088 M. The procedure, abridged: (§1)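 In 50 mM Na-HEPES pH 8.0 containing 25 mM NaCl, hairpins from the library on a sequenced MiSeq flow cell were imaged for Cy3 fluorescence at 2.5 °C steps up to 60 °C, with Cy3 and quencher oligos annealed. After normalisation to pre-quench Cy3 and to control constructs, two-state fits with bootstrapping gave melting temperature and folding enthalpy. Four replicates were combined by inverse-variance weighting, and fitted temperatures were shifted up by 9.35 °C to match UV melts.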

The nature of data set [2]: folding enthalpy; higher = less favourable; fluorescence melt of hairpins on a sequencing array, two-state fit. The conditions noted are these: sodium 0.088 M. The procedure, abridged:
as §1

With GGTGCCCGAAAGGGAACC (((.(((....))).))), in data set [1], the Tm was determined as 65.1 °C. The folding enthalpy in data set [2] is -35.8 kcal/mol.

For GCGGTAAACCGC ((((....)))), the Tm in data set [1] worked out at 56 °C. In addition, the folding enthalpy in data set [2] is -26.2 kcal/mol.

With GATCTCGGCGGAGATC ((((((....)))))), the Tm in data set [1] is 55.4 °C. For the same sequence, the folding enthalpy in data set [2] is -48.8 kcal/mol.

On to GCATGGCGAAAGCAAGGC ((.(.((....)).).)), for which the Tm in data set [1] was 49.5 °C. The folding enthalpy in data set [2] is -17.2 kcal/mol.

Regarding GCATGGCGAAAGCCAAGC ((.((((....)))).)), the Tm in data set [1] was found to be 61.6 °C. Also, the folding enthalpy in data set [2] is -17.6 kcal/mol.

For the sequence GCGACGGGAAACCATCGC ((((.((....)).)))), the Tm in data set [1] worked out at 51.4 °C. Further, the folding enthalpy in data set [2] was -45.5 kcal/mol.

As to GAATGCGGAAACGCACTC ((.((((....)))).)), the Tm in data set [1] was determined as 38.4 °C. In addition, in data set [2], the folding enthalpy is -13.1 kcal/mol.

As for GATACCGGAAACGGTACC (.(((((....))))).), the Tm in data set [1] worked out at 38.8 °C. The folding enthalpy in data set [2] was -13.6 kcal/mol.

Take GATCTGATCCCAGATC ((((((....)))))): the Tm in data set [1] came to 47 °C. The folding enthalpy in data set [2] was -27.2 kcal/mol.

As to GGTCACGGAAACGTGGCC ((.((((....)))).)), in data set [1], the Tm amounted to 64.9 °C. In addition, the folding enthalpy in data set [2] was -37.2 kcal/mol.

With GTAGACGAAAGTCACTAC ((((((....)))..))), the Tm in data set [1] was 41.1 °C. Moreover, the folding enthalpy in data set [2] was -14.2 kcal/mol.

For GCAGATGGAAACATTTGC (((.(((....))).))), the Tm in data set [1] was found to be 44.5 °C. The folding enthalpy in data set [2] is -33.7 kcal/mol.

Take GTCAGGGGAAACCTTGGC (.((.((....)).)).): in data set [1], the Tm was 32.7 °C. Moreover, in data set [2], the folding enthalpy was -17.3 kcal/mol.

Turning to GCAGAAGGAAACTTCCGC ((.((((....)))).)), in data set [1], the Tm stood at 37.5 °C. Moreover, the folding enthalpy in data set [2] is -20.6 kcal/mol.

Regarding GTGAGTACGAAAGTACAC (((..(((....)))))), in data set [1], the Tm is 42.2 °C. In data set [2], the folding enthalpy was -16.3 kcal/mol.

GTACACGAAAGTGTCTAC ((((((....)))..))): the Tm in data set [1] is 35.8 °C. In addition, the folding enthalpy in data set [2] was -10.6 kcal/mol.

For the sequence GCAGCGCGAAAGCCGTGC (((..((....))..))), the Tm in data set [1] turned out to be 43.9 °C. Further, the folding enthalpy in data set [2] was -15.3 kcal/mol.

Take GCTACTGGAAACGGTAGC (((((.(....).))))): in data set [1], the Tm turned out to be 50.2 °C. Moreover, in data set [2], the folding enthalpy was -37.5 kcal/mol.

Consider GTCCGCGAAAGCGGTGAC ((((((....)))..))), for which, in data set [1], the Tm was 41 °C. Besides, the folding enthalpy in data set [2] is -8.67 kcal/mol.

For the sequence GCCCTCGAAAGAGTCGGC ((((((....)))..))), the Tm in data set [1] was 40.9 °C. Also, the folding enthalpy in data set [2] was -24.1 kcal/mol.

As to GCTCACGAAAGTGCAAGC ((((((....)))..))), the Tm in data set [1] was determined as 39.4 °C. Moreover, the folding enthalpy in data set [2] was -17.4 kcal/mol.

For GAATACACGAAAGTGTTC (((..(((....)))))), in data set [1], the Tm is 27.3 °C. In addition, in data set [2], the folding enthalpy was -13.4 kcal/mol.

Consider GTAGAGTCGAAAGACTAC (((..(((....)))))), for which the Tm in data set [1] came out at 35.1 °C. In addition, the folding enthalpy in data set [2] was -10.8 kcal/mol.

For the sequence GAGAAAGAAATTTCTC ((((((....)))))), the Tm in data set [1] was 36.4 °C. In addition, in data set [2], the folding enthalpy was -18.8 kcal/mol.

Take GACGAACGAAAGTTAGTC (((.(((....))).))): the Tm in data set [1] was 49.9 °C. In data set [2], the folding enthalpy is -35.8 kcal/mol.

For GACACGACGAAAGTCGTC (((..(((....)))))), the Tm in data set [1] worked out at 34.4 °C. Further, in data set [2], the folding enthalpy was -6.1 kcal/mol.

With GCCCCAGGAAACTAGGGC ((((.((....)).)))), the Tm in data set [1] is 46.4 °C. The folding enthalpy in data set [2] is -29.1 kcal/mol.

Take GAGACCGGAAACAGTCTC (((((.(....).))))): the Tm in data set [1] is 40.4 °C. The folding enthalpy in data set [2] is -27.5 kcal/mol.

As for GGTACTCGAAAGAGGACC (((.(((....))).))), the Tm in data set [1] is 61.5 °C. Moreover, the folding enthalpy in data set [2] is -42.7 kcal/mol.

For the sequence GTTAGTGAAAACTAAC ((((((....)))))), the Tm in data set [1] is 49.3 °C. Also, the folding enthalpy in data set [2] was -33.4 kcal/mol.

For the sequence GATCTTCCACAAGATC ((((((....)))))), the Tm in data set [1] turned out to be 41.5 °C. In data set [2], the folding enthalpy is -35.2 kcal/mol.

For the sequence GTTCCCGAAAGGGATAAC ((((((....)))..))), the Tm in data set [1] was found to be 36.5 °C. The folding enthalpy in data set [2] is -10.2 kcal/mol.

Turning to GTGCCACCGAAAGGTCAC (((..(((....)))))), the Tm in data set [1] came out at 50.5 °C. The folding enthalpy in data set [2] was -9.49 kcal/mol.

Turning to GTAGGCGAAAGCCCATAC ((((((....)))..))), in data set [1], the Tm worked out at 28.2 °C. Also, in data set [2], the folding enthalpy was -8.87 kcal/mol.

For the sequence GAGCGCGGAAACACGCTC (((((.(....).))))), the Tm in data set [1] was found to be 56.2 °C. Further, in data set [2], the folding enthalpy was -41.1 kcal/mol.

Consider GATCGGCAATCCGATC ((((((....)))))), for which, in data set [1], the Tm amounted to 55 °C. Further, the folding enthalpy in data set [2] was -44.7 kcal/mol.

As to GATCGAGGACTCGATC ((((((....)))))), the Tm in data set [1] turned out to be 60.1 °C. The folding enthalpy in data set [2] is -38.4 kcal/mol.
